16 compounds from ChEMBL document CHEMBL1795254, “Synthesis, structure-affinity relationships, and molecular modeling studies of novel pyrazolo[3,4-c]quinoline derivatives as adenosine receptor antagonists” (Bioorg Med Chem, 2011) can be followed below.

Test [1] addresses T1, Adenosine receptor A1 (Homo sapiens) (UniProt P30542).
T1 sequence (whole entry): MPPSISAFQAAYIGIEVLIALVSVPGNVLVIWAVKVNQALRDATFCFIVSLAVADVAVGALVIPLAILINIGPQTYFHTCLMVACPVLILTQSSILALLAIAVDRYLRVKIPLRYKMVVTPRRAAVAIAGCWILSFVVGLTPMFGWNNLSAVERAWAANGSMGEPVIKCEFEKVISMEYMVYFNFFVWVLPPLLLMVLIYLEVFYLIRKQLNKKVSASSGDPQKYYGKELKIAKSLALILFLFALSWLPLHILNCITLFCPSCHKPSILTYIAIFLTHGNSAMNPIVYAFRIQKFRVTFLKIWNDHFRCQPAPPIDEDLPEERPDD
The test can be described thus: Displacement of [3H]DPCPX from human recombinant adenosine A1 receptor expressed in CHO cell membranes at 1 uM by scintillation counting. Summed up: (§1)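 hA1 CHO membranes incubated with 1 nM [³H]DPCPX for 120 min at 25 °C in 50 mM Tris-HCl, pH 7.4. Ki from six to eight antagonist concentrations: IC50 converted by Cheng–Prusoff, curves fitted by weighted nonlinear least squares, four separate assays in duplicate (mean ± SEM). Single-concentration runs give percentage inhibition of specific binding.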
Background: In a radioligand displacement assay an active substance lowers the binding of a labelled ligand.

The target of test [2] is T2, Adenosine receptor A2a (Homo sapiens, UniProt P29274). The test can be described thus: Displacement of [3H]ZM241385 from human recombinant adenosine A2A receptor expressed in CHO cell membranes at 1 uM by scintillation counting. Summed up:
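Uses 1 nM [³H]ZM241385 with hA2A CHO membranes in 50 mM Tris-HCl, 10 mM MgCl2, pH 7.4, for 60 min at 4 °C. Ki from six to eight antagonist concentrations via Cheng–Prusoff with weighted nonlinear least-squares fitting; four assays in duplicate (mean ± SEM). Single-concentration runs give percentage inhibition.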

In test [3] the target is T3, Adenosine receptor A3 (Homo sapiens) (UniProt P0DMS8).
T3 sequence (whole entry): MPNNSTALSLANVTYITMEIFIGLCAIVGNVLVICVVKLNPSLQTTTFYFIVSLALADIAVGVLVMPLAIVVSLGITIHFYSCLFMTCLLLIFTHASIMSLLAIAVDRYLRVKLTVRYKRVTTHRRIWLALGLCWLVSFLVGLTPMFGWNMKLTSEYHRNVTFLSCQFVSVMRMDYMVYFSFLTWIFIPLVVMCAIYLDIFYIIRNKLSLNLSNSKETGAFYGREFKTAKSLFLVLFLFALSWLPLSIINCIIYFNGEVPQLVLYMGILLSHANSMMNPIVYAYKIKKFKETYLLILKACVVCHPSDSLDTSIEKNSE
The test can be described thus: Displacement of [125I]I-AB-MECA from human recombinant adenosine A3 receptor expressed in CHO cells at 1 uM by scintillation counting. It counts as cell-based. In short, it runs like this: (§2)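 For hA3, CHO membranes are incubated with [¹²⁵I]AB-MECA in 50 mM Tris-HCl, 10 mM MgCl2, 1 mM EDTA, pH 7.4, for 120 min at 4 °C. Ki from six to eight ligand concentrations via Cheng–Prusoff with weighted nonlinear least-squares fitting; four assays in duplicate (mean ± SEM). Single-concentration runs give percentage inhibition.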

For test [4], the target named is T4, Adenosine receptor A2b (Homo sapiens) (UniProt P29275).
T4 sequence (whole entry): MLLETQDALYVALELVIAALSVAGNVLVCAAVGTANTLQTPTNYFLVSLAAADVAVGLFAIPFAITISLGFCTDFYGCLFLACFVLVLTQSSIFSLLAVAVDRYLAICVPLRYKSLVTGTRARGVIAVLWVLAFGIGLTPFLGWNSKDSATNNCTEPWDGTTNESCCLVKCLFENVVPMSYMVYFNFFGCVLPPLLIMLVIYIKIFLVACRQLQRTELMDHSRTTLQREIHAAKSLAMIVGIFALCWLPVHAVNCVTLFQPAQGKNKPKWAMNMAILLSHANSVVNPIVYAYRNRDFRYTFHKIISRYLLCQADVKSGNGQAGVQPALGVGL
The test can be described thus: Antagonist activity at human recombinant adenosine A2B receptor expressed in CHO cells assessed as inhibition of NECA-induced cAMP levels at 1 uM. It counts as functional, cell-based. Summed up: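 hA2B-transfected CHO cells (1×10⁶/assay), preincubated 10 min at 37 °C in pH 7.4 saline-Hepes-glucose buffer with 2 IU/ml adenosine deaminase and Ro 20-1724 as phosphodiesterase inhibitor. Compound tested against 200 nM NECA-stimulated cAMP. Reaction stopped with cold 6% TCA and ether-extracted. cAMP measured by competition binding with [³H]cAMP and bovine adrenal binding protein (150 min, 4 °C), charcoal separation, scintillation counting; expressed as percentage inhibition.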
(In general: Changes in cAMP serve as a functional read-out for many G protein-coupled receptors.)

For the next test, the target named is T5, Adenosine receptor A1 (Homo sapiens, UniProt P30542).
T5 sequence (P30542 whole entry): T1 sequence (whole entry)
The test can be described thus: Displacement of [3H]DPCPX from human recombinant adenosine A1 receptor expressed in CHO cell membranes by scintillation counting. Summed up:
as §1

Test [5] has as its target T2, Adenosine receptor A2a. The test can be described thus: Displacement of [3H]ZM241385 from human recombinant adenosine A2A receptor expressed in CHO cell membranes by scintillation counting.
A further test addresses T6, Adenosine receptor A3 (Homo sapiens, UniProt P0DMS8).
T6 sequence (P0DMS8 whole entry): T3 sequence (whole entry)
The test can be described thus: Displacement of [125I]I-AB-MECA from human recombinant adenosine A3 receptor expressed in CHO cells by scintillation counting. It counts as cell-based. In short, it runs like this: as §2

Test [6] concerns the target T2, Adenosine receptor A2a. The conditions noted are these: CHO, 10 uM.

T2 sequence (P29274 whole entry): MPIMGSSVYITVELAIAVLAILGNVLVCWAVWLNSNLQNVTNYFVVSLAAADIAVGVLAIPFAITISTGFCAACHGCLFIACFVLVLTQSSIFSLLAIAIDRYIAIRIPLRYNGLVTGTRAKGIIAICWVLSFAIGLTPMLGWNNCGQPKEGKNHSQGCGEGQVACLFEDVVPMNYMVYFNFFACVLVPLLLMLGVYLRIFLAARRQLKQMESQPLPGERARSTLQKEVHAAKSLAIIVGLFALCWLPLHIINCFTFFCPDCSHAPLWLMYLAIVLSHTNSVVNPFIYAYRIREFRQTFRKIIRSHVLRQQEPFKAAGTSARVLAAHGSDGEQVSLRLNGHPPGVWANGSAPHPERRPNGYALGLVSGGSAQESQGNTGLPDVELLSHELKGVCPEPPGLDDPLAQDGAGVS

Usually inhibition stands for the relative decrease from the control value, in per cent. On to `O=c1[nH]c2c(OC(c3ccccc3)c3ccccc3)cccc2c2cn(-c3ccccc3)nc12`, for which the inhibition in test [1] came to 6%; on Adenosine receptor A2a [2], 1%; in test [3] it was 6%; in test [4] it was 7%.
For the compound `O=c1[nH]c2c(Br)cccc2c2cn(-c3ccccc3)nc12`, the inhibition in test [1] worked out at 8%; at Adenosine receptor A2a [2], 17%; in test [3], 16%; in test [4] it was 5%.
For `Nc1cccc2c1[nH]c(=O)c1nn(-c3ccccc3)cc12` the same measures were 8%, 1%, 18% and 5%.
The term Ki denotes a dissociation constant, usually derived from enzyme kinetics or from competition with a known ligand. In the case of `Nc1nc2c(O)cccc2c2cn(-c3ccccc3)nc12`, the Ki on Adenosine receptor A1 was 100 nM. The inhibition is 19% at Adenosine receptor A2a [2], 20% in test [3] and 4% in test [4].
Turning to `Nc1nc2c(NCc3ccccc3)cccc2c2cn(-c3ccccc3)nc12`, the Ki on Adenosine receptor A1 was determined as 455 nM. Moreover, the results for the inhibition (at Adenosine receptor A2a [2]; in test [3]; in test [4]) were 1%, 1% and 3%, respectively.
Consider `O=C(Nc1cccc2c1[nH]c(=O)c1nn(-c3ccccc3)cc12)OCc1ccccc1`, for which the inhibition in test [1] came to 3%; at Adenosine receptor A2a [2], 1%; in test [3] it was 14%; in test [4], 5%.
For `Cn1cc2c(n1)c(=O)[nH]c1ccccc12`, the inhibition in test [1] is 2%; at Adenosine receptor A2a [2], 1%; in test [3] it was 12%; in test [4] it was 2%.
On to `Cn1cc2c(n1)c(N)nc1c(OCc3ccccc3)cccc12`, for which the inhibitory constant (Ki) at Adenosine receptor A1 was found to be 970 nM; on Adenosine receptor A2a [5], 750 nM; on Adenosine receptor A3, 500 nM. Besides, the inhibition in test [4] was 4%.
Take `O=c1[nH]c2c(O)cccc2c2cn(-c3ccccc3)nc12`: the inhibition in test [1] amounted to 1%; at Adenosine receptor A2a [2] it was 5%; in test [3] it was 16%; in test [4], 4%.
As to `Nc1nc2c(OCc3ccccc3)cccc2c2cn(-c3ccccc3)nc12`, the Ki on Adenosine receptor A1 was found to be 140 nM. In addition, the values for the inhibition (on Adenosine receptor A2a [2]; in test [3]; in test [4]) were 16%, 20% and 5%, respectively.
With `O=c1[nH]c2c(OCc3ccccc3)cccc2c2cn(-c3ccccc3)nc12`, the inhibition in test [1] came to 20%; at Adenosine receptor A2a [2] it was 1%; in test [3], 33%; in test [4] it was 2%.
On to `Cn1cc2c(n1)c(N)nc1ccccc12`, for which the inhibition in test [1] amounted to 20%; at Adenosine receptor A2a [2] it was 26%; in test [3], 18%; in test [4] it was 5%.
For the compound `Cn1cc2c(n1)c(=O)[nH]c1c(OCc3ccccc3)cccc12`, the inhibition in test [1] was 2%; at Adenosine receptor A2a [2], 1%; in test [4] it was 3%. Also, the inhibition constant Ki on Adenosine receptor A3 was 600 nM.
`Nc1nc2c(OCCc3ccccc3)cccc2c2cn(-c3ccccc3)nc12`: the inhibition in test [1] was 40%; at Adenosine receptor A2a [2], 11%; in test [3] it was 28%; in test [4], 5%.
In the case of `O=c1[nH]c2ccccc2c2cn(-c3ccccc3)nc12`, the inhibition at Adenosine receptor A2a [6] is 43%.
As to `Nc1nc2c(Br)cccc2c2cn(-c3ccccc3)nc12`, the inhibitory constant (Ki) at Adenosine receptor A1 was 300 nM. Besides, the inhibition on Adenosine receptor A2a [2] was 35%; in test [3], 29%; in test [4], 2%.
